Experiments:
[1] = target: 5-hydroxytryptamine receptor 6 (Homo sapiens, UniProt P50406); assay: Binding affinity against human 5-hydroxytryptamine 6 receptor
[2] = target: T1, 5-hydroxytryptamine receptor 2C (Homo sapiens, UniProt P28335); assay: Compound was evaluated for binding affinity against human cloned 5-hydroxytryptamine 2C receptor in HEK 293 cells using [3H]mesulergine as the radioligand; assay type: cell-based, HEK293
T1 sequence (P28335 whole entry): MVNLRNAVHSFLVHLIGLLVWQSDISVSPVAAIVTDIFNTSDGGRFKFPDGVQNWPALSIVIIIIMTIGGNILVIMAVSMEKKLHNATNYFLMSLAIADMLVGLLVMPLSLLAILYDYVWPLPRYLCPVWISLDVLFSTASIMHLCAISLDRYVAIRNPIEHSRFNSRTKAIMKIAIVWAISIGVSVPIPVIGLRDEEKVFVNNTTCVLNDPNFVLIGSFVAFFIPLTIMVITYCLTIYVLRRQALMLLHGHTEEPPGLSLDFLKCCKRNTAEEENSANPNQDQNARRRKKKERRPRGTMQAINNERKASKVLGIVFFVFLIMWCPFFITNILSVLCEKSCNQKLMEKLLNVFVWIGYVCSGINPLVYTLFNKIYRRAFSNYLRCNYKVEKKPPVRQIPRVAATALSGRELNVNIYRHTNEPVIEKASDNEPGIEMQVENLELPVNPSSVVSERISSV

D(2) dopamine receptor = D(2) dopamine receptor (Homo sapiens, UniProt P14416); assay: Compound was evaluated for binding affinity against Dopamine receptor D2 in CHO cells using [125I]iodosulpiride as the radioligand; assay type: cell-based
Method in brief: (§1)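 Radioligand binding to human cloned receptors: 5-HT1A in HEK 293 cells with [3H]-8-OH-DPAT; 5-HT1B and 5-HT1E in CHO cells with [3H]-5-HT; 5-HT2B in HEK 293 cells with [3H]-5-HT; D2 and D3 in CHO cells with [125I]-iodosulpride. Values are the mean of at least two determinations, each within 0.2 log unit of the mean.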

[3] = target: 5-hydroxytryptamine receptor 1B (Homo sapiens, UniProt P28222); assay: Compound was evaluated for binding affinity against human cloned 5-hydroxytryptamine 1B receptor in CHO cells using [3H]5-HT as the radioligand; assay type: cell-based; method in brief: as §1
[4] = target: T2, 5-hydroxytryptamine receptor 1A (Homo sapiens, UniProt P08908); assay: Compound was evaluated for binding affinity against human cloned 5-hydroxytryptamine 1A receptor in HEK 293 cells using [3H]8-OH-DPAT as the radioligand; assay type: cell-based, HEK293; method in brief: as §1
T2 sequence (P08908 whole entry): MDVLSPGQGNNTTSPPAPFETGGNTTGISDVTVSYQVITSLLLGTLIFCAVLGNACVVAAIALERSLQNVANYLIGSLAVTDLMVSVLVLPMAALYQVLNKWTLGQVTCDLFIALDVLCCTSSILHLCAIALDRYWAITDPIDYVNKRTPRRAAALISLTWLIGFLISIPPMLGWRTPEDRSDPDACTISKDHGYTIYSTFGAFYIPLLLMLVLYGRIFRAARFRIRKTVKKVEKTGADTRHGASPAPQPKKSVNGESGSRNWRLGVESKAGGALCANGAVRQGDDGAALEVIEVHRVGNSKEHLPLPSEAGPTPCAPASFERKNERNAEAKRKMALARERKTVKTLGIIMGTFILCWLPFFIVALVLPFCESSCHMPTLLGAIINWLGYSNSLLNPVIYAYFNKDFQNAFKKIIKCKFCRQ

[5] = Plasma Clearance measured at steady-state following iv infusion at 0.6 mg/kg/h in rats; assay type: ADME, organism-based; design: route intravenous; details: rat, 0.6 mg/kg/h infusion
[6] = target: 5-hydroxytryptamine receptor 2B (Homo sapiens, UniProt P41595); assay: Compound was evaluated for binding affinity against human cloned 5-HT2B receptor in HEK 293 cells using [3H]5-HT as the radioligand; assay type: cell-based, HEK293; method in brief: as §1
[7] = target: 5-hydroxytryptamine receptor 2A (Homo sapiens, UniProt P28223); assay: Compound was evaluated for binding affinity against human cloned 5-hydroxytryptamine 2A receptor in HEK 293 cells using [3H]ketanserin as the radioligand; assay type: cell-based, HEK293
[8] = target: T3, Alpha-1B adrenergic receptor (Homo sapiens, UniProt P35368); assay: Compound was evaluated for binding affinity against Alpha-1B adrenergic receptor
T3 sequence (P35368 whole entry): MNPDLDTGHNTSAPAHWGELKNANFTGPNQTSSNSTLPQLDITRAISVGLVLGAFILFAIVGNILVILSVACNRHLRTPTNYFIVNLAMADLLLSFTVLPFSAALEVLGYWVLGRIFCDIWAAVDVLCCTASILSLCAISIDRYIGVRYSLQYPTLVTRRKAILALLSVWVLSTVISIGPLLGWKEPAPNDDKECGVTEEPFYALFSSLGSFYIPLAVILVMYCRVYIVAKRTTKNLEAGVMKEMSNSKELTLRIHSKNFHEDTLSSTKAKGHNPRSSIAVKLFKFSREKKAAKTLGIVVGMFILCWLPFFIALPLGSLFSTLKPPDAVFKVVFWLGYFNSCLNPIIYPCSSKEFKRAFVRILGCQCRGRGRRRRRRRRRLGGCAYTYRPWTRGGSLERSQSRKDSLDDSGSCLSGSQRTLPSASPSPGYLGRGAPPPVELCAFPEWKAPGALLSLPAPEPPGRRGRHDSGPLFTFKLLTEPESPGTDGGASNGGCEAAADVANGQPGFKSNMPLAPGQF

Rattus norvegicus = organism: Rattus norvegicus; assay: Blood: Brain distribution ratio is determined in rat; assay type: ADME, organism-based
Method in brief: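 Rats received iv infusion for 8 h, and the brain:blood ratio was taken at steady state.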

[9] = target: 5-hydroxytryptamine receptor 1E (Homo sapiens, UniProt P28566); assay: Compound was evaluated for binding affinity against human cloned 5-hydroxytryptamine 1E receptor in CHO cells using [3H]5-HT as the radioligand; assay type: cell-based; method in brief: as §1
[10] = target: 5-hydroxytryptamine receptor 1D (Homo sapiens, UniProt P28221); assay: Compound was evaluated for binding affinity against human cloned 5-hydroxytryptamine 1D receptor in CHO cells using [3H]5-HT as the radioligand; assay type: cell-based
[11] = Bioavailability in rat (dose 3 mg/kg in 1% methylcellulose ); assay type: ADME, organism-based; details: in vivo
Method in brief: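 Oral suspension dose of 3 mg/kg in 1% methylcellulose (v/v) aq to rats (n=3). Blood levels were measured by LC/MS/MS to derive AUC/dose and bioavailability.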

[12] = target: 5-hydroxytryptamine receptor 4 (Homo sapiens, UniProt Q13639); assay: Compound was evaluated for the binding affinity against human cloned 5-hydroxytryptamine 4 receptor in HeLa cells using [3H]-LSD as the radioligand; assay type: cell-based
[13] = target: T4, 5-hydroxytryptamine receptor 1F (Homo sapiens, UniProt P30939); assay: Compound was evaluated for binding affinity against human cloned 5-hydroxytryptamine 1F receptor in CHO cells using [3H]-5-HT as the radioligand; assay type: cell-based
T4 sequence (P30939 whole entry): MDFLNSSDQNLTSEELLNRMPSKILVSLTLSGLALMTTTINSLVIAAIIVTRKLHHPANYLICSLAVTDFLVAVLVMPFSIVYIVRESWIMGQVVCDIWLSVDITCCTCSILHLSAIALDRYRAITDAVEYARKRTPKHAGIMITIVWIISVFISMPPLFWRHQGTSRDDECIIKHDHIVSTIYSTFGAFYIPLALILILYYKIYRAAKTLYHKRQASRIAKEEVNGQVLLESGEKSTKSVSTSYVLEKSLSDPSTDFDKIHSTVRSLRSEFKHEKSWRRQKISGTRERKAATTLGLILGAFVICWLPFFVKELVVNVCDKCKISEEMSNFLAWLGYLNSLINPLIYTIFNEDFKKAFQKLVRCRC

D(3) dopamine receptor = D(3) dopamine receptor (Homo sapiens, UniProt P35462); assay: Compound was evaluated for binding affinity against Dopamine receptor D3 in CHO cells using [125I]iodosulpiride as the radioligand; assay type: cell-based; method in brief: as §1
Sequence of D(3) dopamine receptor (P35462 whole entry): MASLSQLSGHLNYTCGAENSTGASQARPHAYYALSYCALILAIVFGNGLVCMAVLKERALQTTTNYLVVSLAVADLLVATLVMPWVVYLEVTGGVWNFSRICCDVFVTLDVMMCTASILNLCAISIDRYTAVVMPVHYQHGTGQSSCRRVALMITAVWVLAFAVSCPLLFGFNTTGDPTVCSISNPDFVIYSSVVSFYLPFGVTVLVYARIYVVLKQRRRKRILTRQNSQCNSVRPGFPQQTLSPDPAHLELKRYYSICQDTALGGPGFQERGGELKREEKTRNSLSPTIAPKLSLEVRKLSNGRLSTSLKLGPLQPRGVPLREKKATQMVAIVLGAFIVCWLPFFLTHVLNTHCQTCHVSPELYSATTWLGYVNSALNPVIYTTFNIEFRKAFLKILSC

Sequence of 5-hydroxytryptamine receptor 6 (P50406 whole entry): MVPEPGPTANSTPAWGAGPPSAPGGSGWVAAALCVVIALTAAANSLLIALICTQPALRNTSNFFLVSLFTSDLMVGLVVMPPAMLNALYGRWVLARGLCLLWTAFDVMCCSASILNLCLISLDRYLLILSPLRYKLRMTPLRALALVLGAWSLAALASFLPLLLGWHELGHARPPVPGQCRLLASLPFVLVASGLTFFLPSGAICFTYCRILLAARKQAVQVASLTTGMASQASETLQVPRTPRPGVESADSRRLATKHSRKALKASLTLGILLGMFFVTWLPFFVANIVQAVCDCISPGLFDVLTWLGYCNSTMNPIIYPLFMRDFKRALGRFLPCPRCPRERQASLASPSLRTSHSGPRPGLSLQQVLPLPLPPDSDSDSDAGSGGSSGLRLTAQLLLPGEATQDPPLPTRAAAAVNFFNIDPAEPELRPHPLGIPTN
Sequence of D(2) dopamine receptor (P14416 whole entry): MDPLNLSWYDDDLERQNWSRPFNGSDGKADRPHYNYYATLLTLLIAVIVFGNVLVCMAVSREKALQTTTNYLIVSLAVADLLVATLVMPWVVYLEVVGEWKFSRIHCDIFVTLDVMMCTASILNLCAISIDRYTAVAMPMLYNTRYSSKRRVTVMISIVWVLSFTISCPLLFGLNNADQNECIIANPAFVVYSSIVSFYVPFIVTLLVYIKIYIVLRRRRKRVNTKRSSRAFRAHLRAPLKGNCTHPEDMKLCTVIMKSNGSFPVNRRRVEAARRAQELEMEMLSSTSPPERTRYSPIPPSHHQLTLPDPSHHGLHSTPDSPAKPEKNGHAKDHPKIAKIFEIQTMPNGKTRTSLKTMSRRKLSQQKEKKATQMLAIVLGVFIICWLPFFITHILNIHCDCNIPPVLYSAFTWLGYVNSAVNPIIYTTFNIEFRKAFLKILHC
Sequence of 5-hydroxytryptamine receptor 1E (P28566 whole entry): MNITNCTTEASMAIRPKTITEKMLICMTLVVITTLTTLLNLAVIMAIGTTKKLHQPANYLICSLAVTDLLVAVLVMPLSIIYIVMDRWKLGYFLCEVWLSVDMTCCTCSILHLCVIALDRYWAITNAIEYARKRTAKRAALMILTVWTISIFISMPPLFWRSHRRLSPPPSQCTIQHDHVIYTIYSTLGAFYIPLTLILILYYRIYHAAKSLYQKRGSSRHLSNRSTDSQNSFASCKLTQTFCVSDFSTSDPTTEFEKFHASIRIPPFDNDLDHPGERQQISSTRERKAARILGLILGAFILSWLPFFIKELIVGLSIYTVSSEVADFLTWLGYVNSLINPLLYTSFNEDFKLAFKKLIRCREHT
Sequence of 5-hydroxytryptamine receptor 2A (P28223 whole entry): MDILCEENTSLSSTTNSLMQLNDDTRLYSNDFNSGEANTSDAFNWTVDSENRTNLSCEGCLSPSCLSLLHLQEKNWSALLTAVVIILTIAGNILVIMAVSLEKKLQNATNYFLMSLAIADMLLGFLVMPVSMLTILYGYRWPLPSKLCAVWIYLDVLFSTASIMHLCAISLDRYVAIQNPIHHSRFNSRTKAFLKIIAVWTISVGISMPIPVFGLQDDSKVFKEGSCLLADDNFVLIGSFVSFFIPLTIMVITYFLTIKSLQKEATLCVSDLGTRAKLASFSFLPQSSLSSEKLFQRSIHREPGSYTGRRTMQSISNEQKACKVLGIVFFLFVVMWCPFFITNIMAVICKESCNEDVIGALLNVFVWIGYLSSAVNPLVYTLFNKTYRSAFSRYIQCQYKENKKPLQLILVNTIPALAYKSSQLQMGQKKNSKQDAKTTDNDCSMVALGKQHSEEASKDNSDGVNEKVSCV
Sequence of 5-hydroxytryptamine receptor 1B (P28222 whole entry): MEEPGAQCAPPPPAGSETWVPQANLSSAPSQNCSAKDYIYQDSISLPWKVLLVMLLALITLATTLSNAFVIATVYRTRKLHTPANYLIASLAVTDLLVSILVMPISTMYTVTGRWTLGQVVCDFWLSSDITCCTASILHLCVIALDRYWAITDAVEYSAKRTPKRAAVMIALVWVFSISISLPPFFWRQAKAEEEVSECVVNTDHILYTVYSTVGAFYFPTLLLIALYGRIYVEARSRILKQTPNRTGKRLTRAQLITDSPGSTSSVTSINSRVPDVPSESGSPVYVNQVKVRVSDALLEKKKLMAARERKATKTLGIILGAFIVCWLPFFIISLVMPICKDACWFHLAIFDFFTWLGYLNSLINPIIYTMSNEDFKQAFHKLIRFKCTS
Sequence of 5-hydroxytryptamine receptor 1D (P28221 whole entry): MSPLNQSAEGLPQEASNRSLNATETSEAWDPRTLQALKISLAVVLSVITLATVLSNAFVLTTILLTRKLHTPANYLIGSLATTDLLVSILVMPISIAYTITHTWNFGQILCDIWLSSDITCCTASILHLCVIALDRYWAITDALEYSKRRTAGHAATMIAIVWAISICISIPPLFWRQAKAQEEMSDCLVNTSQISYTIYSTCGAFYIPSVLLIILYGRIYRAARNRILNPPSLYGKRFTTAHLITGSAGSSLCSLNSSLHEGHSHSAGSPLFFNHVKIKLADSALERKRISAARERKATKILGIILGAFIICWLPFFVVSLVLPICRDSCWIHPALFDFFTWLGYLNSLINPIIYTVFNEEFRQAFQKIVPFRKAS
Sequence of 5-hydroxytryptamine receptor 4 (Q13639 whole entry): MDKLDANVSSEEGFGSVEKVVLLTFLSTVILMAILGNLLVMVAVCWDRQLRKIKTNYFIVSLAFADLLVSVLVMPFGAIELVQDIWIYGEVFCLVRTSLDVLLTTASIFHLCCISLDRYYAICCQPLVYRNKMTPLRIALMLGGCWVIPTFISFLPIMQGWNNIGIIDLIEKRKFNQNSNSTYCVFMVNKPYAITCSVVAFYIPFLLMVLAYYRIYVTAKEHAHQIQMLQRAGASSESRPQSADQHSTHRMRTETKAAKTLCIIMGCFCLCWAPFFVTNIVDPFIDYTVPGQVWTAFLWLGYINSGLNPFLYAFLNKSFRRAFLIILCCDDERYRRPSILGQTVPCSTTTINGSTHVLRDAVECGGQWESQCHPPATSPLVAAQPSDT
Sequence of 5-hydroxytryptamine receptor 2B (P41595 whole entry): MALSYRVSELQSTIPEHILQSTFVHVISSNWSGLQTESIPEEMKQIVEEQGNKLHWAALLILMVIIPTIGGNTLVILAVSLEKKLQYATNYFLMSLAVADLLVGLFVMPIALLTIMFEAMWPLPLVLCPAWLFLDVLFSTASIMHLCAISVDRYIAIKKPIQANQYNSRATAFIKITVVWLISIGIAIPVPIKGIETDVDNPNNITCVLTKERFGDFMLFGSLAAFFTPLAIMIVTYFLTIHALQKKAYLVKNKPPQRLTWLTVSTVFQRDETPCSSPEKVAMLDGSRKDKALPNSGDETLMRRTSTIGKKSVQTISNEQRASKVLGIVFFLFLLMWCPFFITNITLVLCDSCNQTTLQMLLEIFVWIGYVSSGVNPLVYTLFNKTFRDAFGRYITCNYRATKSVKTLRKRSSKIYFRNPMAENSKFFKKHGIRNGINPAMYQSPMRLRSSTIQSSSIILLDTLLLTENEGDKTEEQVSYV

For `COc1ccc(S(=O)(=O)N2c3ccccc3CC2(C)C)cc1N1CCNCC1`, the Ki [1] was 0.794 nM.
Compound `COc1ccc(S(=O)(=O)N2CCCc3c(Cl)cc(Cl)cc32)cc1N1CCNCC1` has a Ki [1] of 0.794 nM.
Work on `COc1ccc(S(=O)(=O)N2CCCc3cc(Br)ccc32)cc1N1CCNCC1` yielded a Ki [1] of 3.16 nM.
With `COc1ccc(S(=O)(=O)Nc2cc(Br)cc(Cl)c2Br)cc1N1CCNCC1` the Ki [1] was 3.98 nM.
`COc1ccc(S(=O)(=O)Nc2cc(I)ccc2C)cc1N1CCNCC1` gave a Ki [1] of 0.794 nM.
`COc1ccc(S(=O)(=O)Nc2cc([N+](=O)[O-])ccc2C)cc1N1CCNCC1` gave a Ki [1] of 20 nM.
For `COc1ccc(Cl)cc1NS(=O)(=O)c1ccc(OC)c(N2CCNCC2)c1`, the Ki [1] was 1.26 nM.
In the case of `COc1ccc(S(=O)(=O)Nc2cc(Br)ccc2Br)cc1N1CCNCC1`, the Ki [2] is reported as > 5010 nM, the Ki (D(2) dopamine receptor) is reported as > 10000 nM and the Ki [3] is reported as > 5010 nM. The Ki [4] was > 3160 nM, the clearance [5] was 43 mL/min/kg and the Ki [6] was > 3160 nM. For the same compound, the Ki [7] was > 10000 nM, the Ki [8] was > 2000 nM and the Distribution ratio (Rattus norvegicus) was 0.38. For the same compound, the Ki [9] was > 10000 nM, the Ki [10] was > 1580 nM and the bioavailability [11] was 20%. For the same compound, the Ki [12] was 3160 nM, the Ki [1] was 1 nM and the Ki [13] was > 10000 nM. The Ki (D(3) dopamine receptor) was > 5010 nM.
With `COc1ccc(S(=O)(=O)Nc2cccc(Br)c2)cc1N1CCNCC1` the Ki [1] was 1.26 nM.
For `COc1ccc(S(=O)(=O)Nc2ccc(Cl)c(Cl)c2)cc1N1CCNCC1`, the Ki [1] was 2.51 nM.
Work on `COc1ccc(S(=O)(=O)Nc2cc(Br)cc(F)c2Cl)cc1N1CCNCC1` yielded a Ki [1] of 3.16 nM.
`COc1ccc(S(=O)(=O)Nc2cc(Br)cc(Br)c2Br)cc1N1CCNCC1` showed a Ki [1] of 2.51 nM.
With `COc1ccc(S(=O)(=O)Nc2ccccc2C(C)C)cc1N1CCNCC1` the clearance [5] was 52 mL/min/kg and the Ki [1] was 1 nM.
Work on `COc1ccc(S(=O)(=O)Nc2cc(Br)cc(Br)c2Cl)cc1N1CCNCC1` yielded a Ki [1] of 2.51 nM.
Work on `COc1ccc(S(=O)(=O)Nc2cc(Cl)cc(Cl)c2Br)cc1N1CCNCC1` yielded a Ki [1] of 3.16 nM.
`COc1ccc(S(=O)(=O)Nc2ccccc2Br)cc1N1CCNCC1` showed a clearance [5] of 60 mL/min/kg, a Distribution ratio (Rattus norvegicus) of 0.24 and a Ki [1] of 1.58 nM.
`COc1ccc(S(=O)(=O)N2CCc3cc(C)c(C(F)(F)F)cc32)cc1N1CCNCC1` showed a clearance [5] of 73 mL/min/kg, a Distribution ratio (Rattus norvegicus) of 0.41 and a Ki [1] of 3.98 nM.
With `COc1ccc(S(=O)(=O)Nc2cc(Br)cc(Br)c2)cc1N1CCNCC1` the Ki [1] was 0.501 nM.
`COc1cc(Cl)c(C)cc1NS(=O)(=O)c1ccc(OC)c(N2CCNCC2)c1` gave a Ki [1] of 2 nM.
